# Assay outcomes as filed in PubChem BioAssay.
# The list is not random: actives were taken first. Their share in the collection is about 2.9%.
# TRPC4 PAM – allosterically enhances the mouse TRPC4 cation channel; HEK293 TRPC4beta/mu-opioid, DAMGO EC20, Fluo-4 Ca2+ flux; hits give high values; AID 2227; B-score at 10 µM; Q9QUQ5; hit rate 0.42% among 310,000;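 active means B-score of calcium response area above 5 SD of library B-scores, with initial fluorescence ratio within 5 SD of library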;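 further: B-score of integrated fluorescence ratio over time as area under calcium response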
# TRPC6 inhibitor – blocks the mouse TRPC6 cation channel | Q61143 | HEK293-TRPC6, membrane potential dye, ACh-evoked depolarization; hits give low values | B-score at 10 µM | hit rate 1.1% among 310,000;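 active means B-score under library mean minus 3 SD, initial fluorescence not abnormally high, positive integrated signal ratio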;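 further: B-score derived from integrated fluorescence ratio over the kinetic read; more negative B-score means stronger inhibition of depolarization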
# TRPC4 inh – inhibitors of mouse TRPC4 channel | B-score at 10 µM | hit rate 0.39% among 300,000 | Q9QUQ5 | HEK293 TRPC4beta/mu-opioid, DAMGO-evoked Fluo4 calcium flux; hits give low values;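 active means B-score over 3 SD under the library average, no early fluorescence shift, positive overall ratio signal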
#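 Assay system: Stable TRPC4beta/mu-opioid receptor HEK293 cells | Reagent: DAMGO in two steps, submaximal then maximal | Compound dosing: Single concentration per test compound | Signal: Fluo4 Ca2+ flux fluorescence | Evaluation: Per-well B score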
# TRPC6 activator – activates the mouse TRPC6 cation channel | AID 2550 | hit rate 0.13% among 310,000 | Q61143 | HEK293-TRPC6 membrane potential dye fluorescence; hits give high values | B-score at 10 µM;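 active means B-score of the integrated fluorescence ratio above library mean plus 3 SD, and starting fluorescence ratio within library mean plus 5 SD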;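 further: higher score means more depolarization so channel activation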
# TRPC4 agonist – TRPC4 (mouse) channel activation | HEK293 TRPC4beta/mu-opioid, Fluo4 calcium fluorescence; hits give high values | B-score at 10 µM | hit rate 0.49% among 310,000;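 active means B-score above 5 SD of library B-scores, and initial fluorescence ratio not above library mean plus 5 SD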;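 further: positive B-score marks a calcium rise read as TRPC4 activation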
#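 Material: TRPC4beta and mu-opioid receptor HEK293 stable cells | Incubation: 45 min room-temperature Fluo4 loading, 110 s read | Detection: Kinetic Fluo4 calcium fluorescence | Measure: Integrated baseline-normalised fluorescence ratio, converted to per-well B score | Benchmarks: Low control buffer alone, high control maximal DAMGO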
# Kir21 inh – blocks the mouse Kir2.1 inward-rectifier potassium channel | P35561 | B-score at 10 µM | hit rate 0.85% among 310,000 | HEK293-Kir2.1, FluxOR thallium flux fluorescence; hits give low values;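 active means fluorescence ratio B-score at or below minus 3 SD of library scores, with starting-brightness B-score within 2 SD, cut at about -4.2 in these data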;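 further: channel flux triggered by added potassium and thallium sulfate stimulus; B-score of peak minus minimum fluorescence over baseline after thallium stimulus; more negative B-score means stronger Kir2.1 block with less thallium influx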
# Target sequence (P35561 whole entry, looked up): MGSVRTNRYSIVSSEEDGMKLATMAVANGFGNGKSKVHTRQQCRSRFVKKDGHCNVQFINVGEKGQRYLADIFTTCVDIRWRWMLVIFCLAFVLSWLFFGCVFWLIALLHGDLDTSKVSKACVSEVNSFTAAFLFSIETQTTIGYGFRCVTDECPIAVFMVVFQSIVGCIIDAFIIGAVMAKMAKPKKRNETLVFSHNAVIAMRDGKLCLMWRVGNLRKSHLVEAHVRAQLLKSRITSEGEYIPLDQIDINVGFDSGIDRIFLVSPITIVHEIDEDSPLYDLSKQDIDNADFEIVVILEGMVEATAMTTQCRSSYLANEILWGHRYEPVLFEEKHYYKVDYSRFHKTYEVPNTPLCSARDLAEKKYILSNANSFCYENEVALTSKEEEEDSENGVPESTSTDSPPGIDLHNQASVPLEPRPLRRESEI
# TRPC4 sel inh 2 – mouse TRPC4 off-target activity of TRPC6 inhibitors, second screen; shares compounds with TRPC6 inhibitor; HEK293 TRPC4/MOR, membrane potential dye fluorescence; channel activated by saturating DAMGO dose; inhibition, % at 10 µM; hit rate 42% among 920; AID 2776;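 active means compounds whose fluorescence signal differed from control wells by over 3 SD, either direction, in both duplicate plates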
# TRPC4 spec – mouse TRPC4 off-target activity of TRPC6 inhibitors; shares compounds with TRPC6 inhibitor; HEK293 TRPC4/mu-opioid, membrane potential fluorescence; activity change, negative = inhibition, % at 10 µM; hit rate 61% among 920; AID 2777;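 active means rise or fall in signal beyond 3 SD of buffer-only wells in both replicate plates, either sign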;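 further: integrated kinetic ratio of fluorescence range over baseline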
# HEK293 MPD ctr 2-1 – parental HEK293 nonspecific activity of TRPC6 inhibitors, second screen | AID 2779 | hit rate 31% among 920 | signal change vs control, % at 10 µM | parental HEK293 membrane potential dye fluorescence; maximal acetylcholine challenge after compound addition | shares compounds with TRPC6 inhibitor;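 active means membrane potential signal moving either way by over 3 SD of the maximum-effect control, in both duplicate plates, meaning non-specific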
# HEK293 MPD ctr-1 – parental HEK293 nonspecific activity of TRPC6 inhibitors; shares compounds with TRPC6 inhibitor; parental HEK293 membrane potential dye fluorescence; membrane potential signal change, % at 10 µM; hit rate 60% among 920;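 active means membrane potential signal shifting up or down by more than 3 SD of buffer-only wells, on both duplicate plates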
# HEK293 MPD ctr-2 – checks TRPC6 modulator effects in parental HEK293 cells | shares compounds with TRPC6 inhibitor | hit rate 51% among 2,400 | membrane potential dye fluorescence | membrane potential signal change, % at 10 µM | AID 488924;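 active means membrane potential signal moves up or down beyond 5 SD from buffer-only wells, on both duplicate plates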
# HEK293 MPD ctr 2-2 – second counter-screen for TRPC6 modulators: effect in parental HEK293 cells; shares compounds with TRPC6 inhibitor; membrane potential dye fluorescence; after compound, maximal acetylcholine stimulation; inhibition, % at 10 µM; hit rate 14% among 2,400; AID 488926;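 active means membrane potential signal drops by more than 5 SD from the mean control signal, in both duplicate plates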;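 further: plate controls were acetylcholine ECmax control wells for no effect and buffer only wells for full effect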
# TRPC4/MOR mod – tests whether TRPC6 modulators also affect mouse TRPC4; HEK293 TRPC4/mu-opioid, membrane potential fluorescence; AID 488927; shares compounds with TRPC6 inhibitor; percent change from control (negative = decrease, positive = increase), % at 10 µM; hit rate 69% among 2,400;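 active means membrane potential signal moved up or down beyond 5 SD of buffer control wells, in both duplicate plates, actives on both sides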;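 further: plate controls were assay buffer wells for no effect and DAMGO maximal-effect wells for full effect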
# TRPC4/MOR inh 2 – second selectivity test of TRPC6 modulators against mouse TRPC4. HEK293 TRPC4/mu-opioid, membrane potential dye fluorescence; stimulated with maximal-effect DAMGO. hit rate 55% among 2,400. AID 488928. shares compounds with TRPC6 inhibitor. inhibition, % at 10 µM;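 active means drop in membrane potential signal beyond 5 SD of the control wells in both duplicate plates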;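 further: TRPC4 counter screen for TRPC6 hits run under conditions tuned for TRPC6 not TRPC4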
# TRPC6 inh conf – mouse TRPC6 inhibitor confirmation; shares compounds with TRPC6 inhibitor; HEK293-TRPC6, membrane potential dye, ACh-evoked depolarization; inhibition, % at 10 µM; hit rate 43% among 3,300;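 active means fluorescence ratio falls more than 5 SD below the full-stimulation control mean, in both duplicate runs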;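 further: integrated fluorescence ratio of peak minus minimum over baseline after agonist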
# TRPC6 act conf – confirmation of mouse TRPC6 activators; shares compounds with TRPC6 inhibitor; HEK293-TRPC6 membrane potential dye fluorescence, FDSS; activation, % at 10 µM; hit rate 11% among 2,800; AID 488961;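 active means ratio signal rise beyond 5 SD above unstimulated control wells' mean, seen in both duplicate runs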;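 further: plate controls were buffer EC0 wells for no effect and acetylcholine ECmax response for full effect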
# * = called active by the depositor; i = inactive; nt = no result shown.
SMILES,TRPC4 PAM,TRPC6 inhibitor,TRPC4 inh,TRPC6 activator,TRPC4 agonist,Kir21 inh,HEK293 MPD ctr-2,HEK293 MPD ctr 2-2,TRPC4/MOR mod,TRPC4/MOR inh 2,TRPC6 inh conf,TRPC6 act conf,others
O=C(NNC(=S)Nc1ccccc1)c1cccs1,i,i,i,i,i,0.8,nt,nt,nt,nt,nt,nt,
O=C(CSc1nc(O)c(Cc2ccccc2)c(=O)[nH]1)Nc1nnc(SCc2ccccc2)s1,i,i,i,20*,i,3.2,308%*,i,58%*,i,i,142%*,
c1ccc(-c2nc(N3CCCCC3)nc3ccccc23)cc1,i,i,i,i,i,0.05,nt,nt,nt,nt,nt,nt,
Cc1ccnc(NS(=O)(=O)c2ccc(NC(=O)CCc3ccccc3)cc2)n1,i,i,i,i,i,-0.32,nt,nt,nt,nt,nt,nt,
CCc1cc2c(-c3ccccc3)cc(=O)oc2c(CN2CCOCC2)c1O,i,-5.1*,i,i,i,-1,i,i,14%*,i,50%*,nt,
C=COc1ccc(N2C(=O)c3ccccc3OC2C)cc1 (stereo not drawn),i,i,i,i,i,0.35,nt,nt,nt,nt,nt,nt,
CCN(CC)CC(=O)Nc1ccc2c(c1)N(C(=O)CN(CC)CC)c1ccccc1CC2,i,i,i,i,i,1.4,nt,nt,nt,nt,nt,nt,
CC(=O)Nc1ccc(S(=O)(=O)N2CCN(c3cc(C)nc4ccccc34)CC2)cc1,i,-7.8*,i,i,i,3,-267%*,i,-45%*,70%*,46%*,i,
Cc1cc(C)n2nc(CCCO)nc2n1,i,i,i,i,i,1.9,nt,nt,nt,nt,nt,nt,
CCN1C(=O)/C(=C/C=C2\N(CC)c3cc(S(=O)(=O)N(C)C)ccc3N2c2ccccc2)SC1=S,20*,i,i,16*,i,-1.5,366%*,i,87%*,i,i,i,
O=C(CC(c1cccs1)S(=O)(=O)c1ccccc1)c1ccc(F)cc1 (stereo not drawn),i,i,i,i,i,0.09,nt,nt,nt,nt,nt,nt,
COc1cccc(NC(=O)[C@@H]2CCC(=O)N2C2OC(=O)c3ccccc32)c1 (stereo partly drawn),i,i,i,i,i,1.9,nt,nt,nt,nt,nt,nt,
Nc1nc(-c2ccccc2)cc(-c2ccccc2O)n1,i,i,i,i,i,-0.04,nt,nt,nt,nt,nt,nt,
CN(c1ncc(C(F)(F)F)cc1Cl)n1cc(C(N)=O)c2ccccc2c1=O,i,i,i,i,i,0.46,nt,nt,nt,nt,nt,nt,
Cc1nnc(C)c2c(C)n(-c3ccccc3)c(C)c12,i,-5*,i,i,i,1.1,-127%*,i,-22%*,50%*,45%*,i,
OCCNc1ncnc2c1c(-c1ccccc1)c(-c1ccccc1)n2Cc1ccco1,i,i,i,i,i,0.61,nt,nt,nt,nt,nt,nt,
O=C(CCc1ccccc1)N=C1SC2CS(=O)(=O)CC2N1c1cccc(F)c1 (stereo not drawn),i,i,i,i,i,1.1,nt,nt,nt,nt,nt,nt,
CCC(C)n1c(/C=C/c2ccccc2)nc2ccccc21 (stereo not drawn),i,-5.1*,i,i,i,0,106%*,i,16%*,i,i,i,
CCN(CC)CCN1c2ccccc2Sc2ccc3ccccc3c21,i,-6*,i,i,i,-3.2,i,i,i,i,i,i,
O=C(COc1ccc(-c2ccccc2)cc1)NNC(=O)Nc1ccc(F)cc1F,i,i,i,i,i,0.21,nt,nt,nt,nt,nt,nt,
COc1ccc(S(=O)(=O)N2CCC(C(=O)N[C@@H](C)C(=O)NC3CCCC3)CC2)cc1,i,i,i,i,i,0.9,nt,nt,nt,nt,nt,nt,
Cc1cc(Nc2cccc([N+](=O)[O-])c2)c2cccc(C)c2n1,i,-6.8*,i,i,i,-0.66,nt,nt,nt,nt,i,i,TRPC4 sel inh 2=62%*;TRPC4 spec=-24%*;HEK293 MPD ctr 2-1=43%*;HEK293 MPD ctr-1=-444%*
Cc1cc(C)cc(-n2c(C)c3c(C)nnc(C)c3c2C)c1,i,-7.6*,i,i,i,-2.6,nt,nt,nt,nt,i,i,TRPC4 sel inh 2=54%*;TRPC4 spec=-19%*;HEK293 MPD ctr 2-1=i;HEK293 MPD ctr-1=-216%*
c1ccc(-c2nc(NCCCN3CCOCC3)c3ccccc3n2)cc1,i,-11*,i,i,i,1,-168%*,i,-36%*,68%*,58%*,i,
COc1ccc(NC(=O)c2cc(C)nn2-c2ccccc2)cc1,i,i,i,i,i,-1.2,nt,nt,nt,nt,nt,nt,
CCCCN(CC)CCCNC(=O)c1cc2c(=O)[nH]c3ccccc3c2s1,i,i,i,i,i,0.38,nt,nt,nt,nt,nt,nt,
CC1CCN(S(=O)(=O)c2cn(CC(=O)N3CC(C)CC(C)C3)c(=O)c3ccccc23)CC1 (stereo not drawn),i,i,i,i,i,0.88,nt,nt,nt,nt,nt,nt,
